Calls of active or inactive are those of the source. The rule behind the calls is not given here.
Key:
[1] = target: Stromelysin-1 (Homo sapiens) (UniProt P08254); experiment: Inhibition of MMP3 (unknown origin) using (5-FAM/QXLTM) FRET peptide substrate assessed as residual activity at 10 uM incubated for 15 mins prior to substrate addition measured for 2 hrs
Procedure, shortened: (§1)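 Protease panel screen: enzyme and test inhibitor preincubated 15 min in the enzyme's reaction buffer, then substrate added. Reaction followed for 2 h, and activity was taken from the initial linear portion of the progress-curve slope. Enzyme, substrate, buffer and detection conditions for each target are given only in the paper's supporting table.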

[2] = target: Coagulation factor X (Homo sapiens) (UniProt P00742); experiment: Inhibition of Factor-10a (unknown origin) using CH3SO2-D-CHA-Gly-Arg-AMC-AcOH substrate assessed as residual activity at 10 uM incubated for 15 mins prior to substrate addition measured for 2 hrs; procedure, shortened: as §1
Chain of Coagulation factor X (Homo sapiens) (P00742 41-179 limits assumed): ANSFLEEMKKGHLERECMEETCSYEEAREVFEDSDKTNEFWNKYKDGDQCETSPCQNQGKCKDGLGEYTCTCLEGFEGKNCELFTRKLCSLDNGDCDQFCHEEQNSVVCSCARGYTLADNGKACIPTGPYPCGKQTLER
Chain of Coagulation factor X (Homo sapiens) (P00742 235-488 limits assumed): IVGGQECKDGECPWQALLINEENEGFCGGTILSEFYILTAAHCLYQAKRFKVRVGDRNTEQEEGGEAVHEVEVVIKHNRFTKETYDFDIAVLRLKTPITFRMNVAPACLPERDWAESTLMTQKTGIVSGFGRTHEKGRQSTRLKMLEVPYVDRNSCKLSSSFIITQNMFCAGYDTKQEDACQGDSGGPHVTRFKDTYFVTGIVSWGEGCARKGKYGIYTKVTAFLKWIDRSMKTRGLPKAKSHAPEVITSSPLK

Tryptase gamma = Tryptase gamma (Homo sapiens, UniProt Q9NRR2); experiment: Inhibition of Tryptase gamma1 (unknown origin) using Z-GPR-AMC substrate incubated for 15 mins prior to substrate addition measured for 2 hrs
Chain of Tryptase gamma (Q9NRR2 38-321 limits assumed, other chains not shown): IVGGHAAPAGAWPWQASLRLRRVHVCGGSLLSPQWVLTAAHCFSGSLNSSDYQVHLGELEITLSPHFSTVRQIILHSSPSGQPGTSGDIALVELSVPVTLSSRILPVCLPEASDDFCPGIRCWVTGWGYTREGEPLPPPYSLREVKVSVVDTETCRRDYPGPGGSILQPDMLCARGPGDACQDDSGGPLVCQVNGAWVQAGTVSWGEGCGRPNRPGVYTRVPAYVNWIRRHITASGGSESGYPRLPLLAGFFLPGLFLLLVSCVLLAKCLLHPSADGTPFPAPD
Procedure, shortened: (§2)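 Protease panel screen: enzyme and inhibitor preincubated 15 min in reaction buffer, then substrate added; reaction followed for 2 h and the initial linear part of the progress curve used for activity. Enzyme, substrate, buffer and detection details are given only in a supporting table.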

[3] = target: Dipeptidyl peptidase 1 (Homo sapiens) (UniProt P53634); experiment: Inhibition of Cathepsin C (unknown origin) using Z-FR-AMC substrate assessed as residual activity at 10 uM incubated for 15 mins prior to substrate addition measured for 2 hrs; procedure, shortened: as §1
[4] = target: Dipeptidyl peptidase 4 (Homo sapiens) (UniProt P27487); experiment: Inhibition of DPP4 (unknown origin) using H-GP-AMC substrate assessed as residual activity at 10 uM incubated for 15 mins prior to substrate addition measured for 2 hrs; procedure, shortened: as §1
[5] = target: T1, Neutrophil elastase (Homo sapiens) (UniProt P08246); settings: 10 uM
T1 sequence (whole entry): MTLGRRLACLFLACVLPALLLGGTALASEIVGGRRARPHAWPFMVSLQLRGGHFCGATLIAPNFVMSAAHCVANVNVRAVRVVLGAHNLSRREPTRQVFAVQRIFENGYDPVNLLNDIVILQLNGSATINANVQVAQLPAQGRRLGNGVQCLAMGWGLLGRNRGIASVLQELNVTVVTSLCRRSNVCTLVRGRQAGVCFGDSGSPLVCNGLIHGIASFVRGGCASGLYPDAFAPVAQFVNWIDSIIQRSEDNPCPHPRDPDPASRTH

[6] = target: Angiotensin-converting enzyme (Homo sapiens) (UniProt P12821); experiment: Inhibition of ACE1 (unknown origin) using MCA-RPPGFSAFK(Dnp) substrate assessed as residual activity at 10 uM incubated for 15 mins prior to substrate addition measured for 2 hrs; procedure, shortened: as §1
[7] = target: Disintegrin and metalloproteinase domain-containing protein 10 (Homo sapiens) (UniProt O14672); experiment: Inhibition of ADAM10 (unknown origin) using MCA-PLAQAV-Dpa-RSSSR-[…] substrate assessed as residual activity at 10 uM incubated for 15 mins prior to substrate addition measured for 2 hrs; procedure, shortened: as §1
Chain of Disintegrin and metalloproteinase domain-containing protein 10 (Homo sapiens) (O14672 whole entry, the tested form may be a part): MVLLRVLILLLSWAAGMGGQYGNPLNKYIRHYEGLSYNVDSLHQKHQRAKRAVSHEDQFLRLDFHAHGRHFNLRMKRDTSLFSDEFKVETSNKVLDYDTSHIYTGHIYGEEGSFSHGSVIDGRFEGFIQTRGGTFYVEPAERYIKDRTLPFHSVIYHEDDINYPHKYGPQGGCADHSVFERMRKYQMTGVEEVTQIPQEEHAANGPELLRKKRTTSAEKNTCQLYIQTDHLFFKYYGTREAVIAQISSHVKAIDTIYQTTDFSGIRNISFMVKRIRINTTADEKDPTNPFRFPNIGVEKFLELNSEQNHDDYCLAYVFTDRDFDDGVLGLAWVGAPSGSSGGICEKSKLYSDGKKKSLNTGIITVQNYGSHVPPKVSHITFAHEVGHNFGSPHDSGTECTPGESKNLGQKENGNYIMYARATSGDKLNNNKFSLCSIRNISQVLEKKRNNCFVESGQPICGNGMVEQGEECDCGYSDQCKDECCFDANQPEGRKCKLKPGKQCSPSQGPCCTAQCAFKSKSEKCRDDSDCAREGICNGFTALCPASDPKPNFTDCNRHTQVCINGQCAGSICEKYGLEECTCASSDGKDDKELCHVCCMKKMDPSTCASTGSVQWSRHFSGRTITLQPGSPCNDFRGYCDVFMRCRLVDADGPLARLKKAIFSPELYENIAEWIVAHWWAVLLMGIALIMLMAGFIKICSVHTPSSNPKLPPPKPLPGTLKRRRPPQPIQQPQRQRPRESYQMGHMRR

[8] = target: Kallikrein-1 (Homo sapiens) (UniProt P06870); experiment: Inhibition of Kallikrein-1 (unknown origin) using Z-GPR-AMC substrate assessed as residual activity at 10 uM incubated for 15 mins prior to substrate addition measured for 2 hrs; procedure, shortened: as §1
Chain of Kallikrein-1 (Homo sapiens) (P06870 25-262 limits assumed): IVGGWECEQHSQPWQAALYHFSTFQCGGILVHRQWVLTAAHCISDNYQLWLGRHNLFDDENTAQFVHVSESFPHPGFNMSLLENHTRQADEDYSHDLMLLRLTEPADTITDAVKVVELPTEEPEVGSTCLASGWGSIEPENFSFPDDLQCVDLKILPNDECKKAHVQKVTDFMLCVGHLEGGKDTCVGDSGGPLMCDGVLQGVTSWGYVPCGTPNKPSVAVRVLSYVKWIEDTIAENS

Homo sapiens = organism: Homo sapiens; experiment: Inhibition of Thrombin alpha (unknown origin) using H-D-CHA -Ala-Arg-AMC.2AcOH substrate assessed as residual activity at 10 uM incubated for 15 mins prior to substrate addition measured for 2 hrs; procedure, shortened: as §2
[9] = target: T1, Neutrophil elastase (Homo sapiens); settings: BEAS2B, 100 uM
[10] = target: Matrix metalloproteinase-9 (Homo sapiens) (UniProt P14780); experiment: Inhibition of MMP9 (unknown origin) using (5-FAM/QXLTM) FRET peptide substrate assessed as residual activity at 10 uM incubated for 15 mins prior to substrate addition measured for 2 hrs; procedure, shortened: as §2
Chain of Matrix metalloproteinase-9 (Homo sapiens) (P14780 whole entry): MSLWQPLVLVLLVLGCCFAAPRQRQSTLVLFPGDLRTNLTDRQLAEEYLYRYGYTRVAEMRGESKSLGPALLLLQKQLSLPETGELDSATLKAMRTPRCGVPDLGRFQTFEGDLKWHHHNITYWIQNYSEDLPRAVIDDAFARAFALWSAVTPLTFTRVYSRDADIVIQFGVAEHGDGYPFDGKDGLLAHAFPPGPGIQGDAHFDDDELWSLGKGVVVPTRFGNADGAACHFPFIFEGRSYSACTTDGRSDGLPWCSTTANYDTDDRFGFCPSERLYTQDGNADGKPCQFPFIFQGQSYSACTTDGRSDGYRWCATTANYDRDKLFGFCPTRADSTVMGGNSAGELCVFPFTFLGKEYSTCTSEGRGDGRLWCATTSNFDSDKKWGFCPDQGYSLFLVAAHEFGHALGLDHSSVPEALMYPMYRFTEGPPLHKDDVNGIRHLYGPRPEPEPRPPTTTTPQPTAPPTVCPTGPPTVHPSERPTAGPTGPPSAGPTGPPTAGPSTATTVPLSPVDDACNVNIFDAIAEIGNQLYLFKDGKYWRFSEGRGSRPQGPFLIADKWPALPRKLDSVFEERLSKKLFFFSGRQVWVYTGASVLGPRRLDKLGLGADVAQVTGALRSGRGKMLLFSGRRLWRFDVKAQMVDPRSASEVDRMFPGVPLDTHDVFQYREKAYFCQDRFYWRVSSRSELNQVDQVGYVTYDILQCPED

[11] = Inhibition of porcine pancreatic elastase using Suc-AAA-pNa substrate incubated for 15 mins prior to substrate addition measured for 2 hrs; parameters: species or system Sus scrofa
Procedure, shortened: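 Elastase preincubated with test compound (DMSO) in Tris-HCl pH 8.0 for 15 min at room temperature; N-succinyl-Ala-Ala-Ala-p-nitroanilide then added (2 mM stock in Tris-HCl pH 8.0). Absorbance at 405 nm recorded every 30 s; activity as initial slope, percent of uninhibited reaction.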

[12] = target: Cathepsin B (Homo sapiens) (UniProt P07858); experiment: Inhibition of Cathepsin B (unknown origin) using Z-FR-AMC substrate assessed as residual activity at 10 uM incubated for 15 mins prior to substrate addition measured for 2 hrs; procedure, shortened: as §1
[13] = target: Kallikrein-13 (Homo sapiens) (UniProt Q9UKR3); experiment: Inhibition of Kallikrein-13 (unknown origin) using VPR-AMC substrate assessed as residual activity at 10 uM incubated for 15 mins prior to substrate addition measured for 2 hrs; procedure, shortened: as §1
[14] = target: Plasminogen (Homo sapiens) (UniProt P00747); experiment: Inhibition of Plasmin (unknown origin) using H-D-CHA -Ala-Arg-AMC.2AcOH substrate assessed as residual activity at 10 uM incubated for 15 mins prior to substrate addition measured for 2 hrs; procedure, shortened: as §2
[15] = target: Neutrophil collagenase (Homo sapiens) (UniProt P22894); experiment: Inhibition of MMP8 (unknown origin) using (5-FAM/QXLTM) FRET peptide substrate assessed as residual activity at 10 uM incubated for 15 mins prior to substrate addition measured for 2 hrs; procedure, shortened: as §2
Chain of Neutrophil collagenase (Homo sapiens) (P22894 101-467 limits assumed): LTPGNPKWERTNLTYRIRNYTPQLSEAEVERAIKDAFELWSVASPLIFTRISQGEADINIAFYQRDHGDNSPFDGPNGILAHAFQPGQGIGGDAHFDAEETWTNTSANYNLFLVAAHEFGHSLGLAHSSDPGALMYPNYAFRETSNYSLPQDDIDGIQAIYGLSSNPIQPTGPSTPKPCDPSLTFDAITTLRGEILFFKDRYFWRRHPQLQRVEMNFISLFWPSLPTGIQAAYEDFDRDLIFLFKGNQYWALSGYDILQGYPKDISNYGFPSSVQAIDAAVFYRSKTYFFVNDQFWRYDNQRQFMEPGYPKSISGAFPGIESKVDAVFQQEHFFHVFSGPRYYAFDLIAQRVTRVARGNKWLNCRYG

Hepacivirus hominis = experiment: Inhibition of Hepatitis C virus NS3/4A protease using Anaspec EnzoLyte substrate assessed as residual activity at 10 uM incubated for 15 mins prior to substrate addition measured for 2 hrs; procedure, shortened: as §1
[16] = target: Cathepsin Z (Homo sapiens) (UniProt Q9UBR2); experiment: Inhibition of Cathepsin X/Z (unknown origin) using MCA-RPPGFSAFK(Dnp) substrate assessed as residual activity at 10 uM incubated for 15 mins prior to substrate addition measured for 2 hrs; procedure, shortened: as §1
Chain of Cathepsin Z (Homo sapiens) (Q9UBR2 whole entry): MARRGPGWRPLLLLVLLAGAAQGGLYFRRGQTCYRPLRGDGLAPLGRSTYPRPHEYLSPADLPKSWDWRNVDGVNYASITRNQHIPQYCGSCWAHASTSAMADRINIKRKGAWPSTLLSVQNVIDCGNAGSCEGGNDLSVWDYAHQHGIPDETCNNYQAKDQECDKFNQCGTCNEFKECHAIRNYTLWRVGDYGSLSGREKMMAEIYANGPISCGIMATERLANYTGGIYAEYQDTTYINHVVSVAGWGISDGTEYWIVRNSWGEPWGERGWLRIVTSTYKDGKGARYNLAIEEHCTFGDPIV

[17] = target: T1, Neutrophil elastase (Homo sapiens); settings: BEAS2B, 10 uM
[18] = target: T1, Neutrophil elastase (Homo sapiens); settings: 10 uM; remark: listed apart in the source
[19] = target: T1, Neutrophil elastase (Homo sapiens); settings: 10 uM; remark: listed apart in the source
[20] = target: Dipeptidyl peptidase 9 (Homo sapiens) (UniProt Q86TI2); experiment: Inhibition of DPP9 (unknown origin) using H-GP-AMC substrate assessed as residual activity at 10 uM incubated for 15 mins prior to substrate addition measured for 2 hrs; procedure, shortened: as §1
Chain of Dipeptidyl peptidase 9 (Homo sapiens) (Q86TI2 2-863 limits assumed): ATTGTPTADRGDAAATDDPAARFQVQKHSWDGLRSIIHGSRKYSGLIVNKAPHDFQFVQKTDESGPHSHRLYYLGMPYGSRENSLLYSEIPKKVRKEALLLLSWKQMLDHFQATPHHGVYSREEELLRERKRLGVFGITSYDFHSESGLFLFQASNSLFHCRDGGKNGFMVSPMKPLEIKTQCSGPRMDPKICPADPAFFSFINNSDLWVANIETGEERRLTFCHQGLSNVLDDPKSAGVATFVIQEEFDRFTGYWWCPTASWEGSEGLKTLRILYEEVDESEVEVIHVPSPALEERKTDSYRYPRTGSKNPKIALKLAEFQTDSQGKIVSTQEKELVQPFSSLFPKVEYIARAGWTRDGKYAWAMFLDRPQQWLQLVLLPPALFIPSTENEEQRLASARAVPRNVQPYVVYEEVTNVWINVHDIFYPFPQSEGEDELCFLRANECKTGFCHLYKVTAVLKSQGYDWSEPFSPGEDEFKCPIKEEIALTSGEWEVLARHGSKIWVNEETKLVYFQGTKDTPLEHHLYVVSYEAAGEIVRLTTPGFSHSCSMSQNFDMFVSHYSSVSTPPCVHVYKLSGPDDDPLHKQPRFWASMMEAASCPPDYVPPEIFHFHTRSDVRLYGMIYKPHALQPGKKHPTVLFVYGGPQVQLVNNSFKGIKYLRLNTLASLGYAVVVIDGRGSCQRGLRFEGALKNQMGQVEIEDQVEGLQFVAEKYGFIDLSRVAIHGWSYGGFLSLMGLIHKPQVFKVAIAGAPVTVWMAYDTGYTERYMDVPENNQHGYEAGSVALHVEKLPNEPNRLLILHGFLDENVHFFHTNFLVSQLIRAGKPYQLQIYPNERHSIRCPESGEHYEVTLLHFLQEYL

[21] = target: Plasma kallikrein (Homo sapiens) (UniProt P03952); experiment: Inhibition of Plasma Kallikrein (unknown origin) using Z-FR-AMC substrate assessed as residual activity at 10 uM incubated for 15 mins prior to substrate addition measured for 2 hrs; procedure, shortened: as §2
Chain of Plasma kallikrein (Homo sapiens) (P03952 20-390 limits assumed): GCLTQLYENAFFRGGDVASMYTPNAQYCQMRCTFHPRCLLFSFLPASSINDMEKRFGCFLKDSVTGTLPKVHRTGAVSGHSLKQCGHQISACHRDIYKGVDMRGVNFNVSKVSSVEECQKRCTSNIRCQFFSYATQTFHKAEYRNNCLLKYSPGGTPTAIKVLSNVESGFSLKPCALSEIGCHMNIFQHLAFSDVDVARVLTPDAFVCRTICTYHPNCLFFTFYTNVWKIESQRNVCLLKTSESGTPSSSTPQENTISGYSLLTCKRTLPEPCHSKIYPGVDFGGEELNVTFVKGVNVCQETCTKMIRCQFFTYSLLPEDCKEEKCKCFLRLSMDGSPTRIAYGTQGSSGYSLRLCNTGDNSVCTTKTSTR
Chain of Plasma kallikrein (Homo sapiens) (P03952 391-638 limits assumed): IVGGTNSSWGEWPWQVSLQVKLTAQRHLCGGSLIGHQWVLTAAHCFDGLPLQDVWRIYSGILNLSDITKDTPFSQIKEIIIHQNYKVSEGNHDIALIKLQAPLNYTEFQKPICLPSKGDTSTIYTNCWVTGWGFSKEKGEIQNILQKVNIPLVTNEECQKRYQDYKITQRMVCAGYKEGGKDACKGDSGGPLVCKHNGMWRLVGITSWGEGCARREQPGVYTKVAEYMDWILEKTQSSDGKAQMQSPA

[22] = Inhibition of Proteinase K (unknown origin) using H-D-CHA -Ala-Arg-AMC.2AcOH substrate incubated for 15 mins prior to substrate addition measured for 2 hrs; parameters: species or system Homo sapiens; procedure, shortened: as §2

Chain of Stromelysin-1 (Homo sapiens) (P08254 100-477 limits assumed): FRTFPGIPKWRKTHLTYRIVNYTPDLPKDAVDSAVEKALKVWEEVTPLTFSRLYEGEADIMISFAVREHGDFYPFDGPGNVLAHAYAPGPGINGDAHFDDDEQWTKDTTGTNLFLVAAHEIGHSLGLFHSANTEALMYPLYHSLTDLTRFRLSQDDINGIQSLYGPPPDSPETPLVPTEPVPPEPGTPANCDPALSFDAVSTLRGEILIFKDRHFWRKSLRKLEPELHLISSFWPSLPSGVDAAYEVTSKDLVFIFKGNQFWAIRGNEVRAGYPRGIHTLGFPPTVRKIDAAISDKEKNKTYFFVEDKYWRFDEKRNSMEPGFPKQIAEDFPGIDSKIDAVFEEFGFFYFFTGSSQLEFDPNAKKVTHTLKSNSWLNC

C/C=C1\NC(=O)[C@@H](NC(=O)[C@@H](NC(=O)[C@@H](COS(=O)(=O)[O-])OC)C(C)C)[C@@H](C)OC(=O)[C@H]([C@H](C)CC)NC(=O)[C@H](Cc2ccccc2)N(C)C(=O)[C@H](Cc2ccccc2)N2C(=O)[C@H](CC[C@H]2O)NC1=O.[Na+] [Symplostatin 5]
Activity [1]: 100%
Activity [2]: 100%
IC50 (Tryptase gamma): < 10 µM
Activity [3]: 50%
Activity [4]: 100%
inhibition [5]: Active
Activity [6]: 100%
Activity [7]: 100%
Activity [8]: 100%
Activity (Homo sapiens): 100%
inhibition [9]: inactive
Activity [10]: 100%
pIC50 [11]: > 5
Activity [12]: 100%
Activity [13]: 100%
Activity [14]: 100%
Activity [15]: 100%
Activity (Hepacivirus hominis): 100%
Activity [16]: 100%
inhibition [17]: Active
inhibition [18]: Active
inhibition [19]: inactive
Activity [20]: 100%
Activity [21]: 50%
pIC50 [22]: < 5

Reference: ChEMBL document CHEMBL2331221, “Potent elastase inhibitors from cyanobacteria: structural basis and mechanisms mediating cytoprotective and anti-inflammatory effects in bronchial epithelial cells” (J Med Chem, 2013)
